Measurements from different studies.
Lines come from different studies, so protocols differ.
HDAC7: Histone deacetylase 7 (HDAC7, Homo sapiens, UniProt Q8WUI4)
WDR5: WD repeat-containing protein 5 (WDR5, Homo sapiens, UniProt P61964)
OfChi-h: Chitinase (OfChi-h, Ostrinia furnacalis, UniProt Q4AE59)

Structure (SMILES) | target | test | setting | endpoint | value
Cc1cc([C@@H](C)Nc2ccccc2C(=O)O)c2nc(N3CCC(F)(F)CC3)c(C#N)c(=O)n2c1 | Protein kinase C epsilon type (PRKCE, Homo sapiens, UniProt Q02156) | binding, competition with immobilised ligand | 1 µM | remaining binding | 100%
C=CC(=O)N1CCC(COCC(=O)N2CCN(c3nc(-c4cnc(N)nc4C(F)F)nc(N4CCOC[C@@H]4C)n3)CC2)CC1 | Cyclin-dependent kinase-like 3 (CDKL3, Homo sapiens, UniProt Q8IVW4) | binding, competition with immobilised ligand | 1 µM | remaining binding | 100%
COc1ccc(S(=O)(=O)N(CC(=O)NO)CC(C)C)cc1 | 72 kDa type IV collagenase (MMP2, Homo sapiens, UniProt P08253) | enzyme activity, inhibitor | 0.5 µM | inhibition | 60.9%
O=C(/C=C/c1cccc(OS(=O)(=O)Oc2ccc(C(F)(F)F)cc2)c1)NO | HDAC7 | enzyme activity, inhibitor, fluorescence | 10 µM | inhibition | 30%
C[C@@H]1CN(c2ccc(-c3cc(C(=O)NCCOCCOCCOCCOCCOCCOCCOCCOCCOCCNC(=O)/C=C/c4[nH]cc(C(=O)N[C@@H](CC(N)=O)c5ccc(F)c(Cl)c5)c4-c4ccc(Cl)cc4F)ccc3F)cc2NC(=O)c2c[nH]c(=O)cc2C(F)(F)F)C[C@H](C)N1C | WDR5 | thermal stability, DSF | 5.5 µM | ΔTm | 8.9 °C
O=C(NO)c1cncc(OS(=O)(=O)Oc2ccc3ccccc3c2)c1 | HDAC7 | enzyme activity, inhibitor, fluorescence | 10 µM | inhibition | 46%
CN(C)c1nc(NCc2cccc(F)c2)c(/N=N/c2ccc(Cl)cc2)c(N(C)C)n1 | OfChi-h | enzyme activity, inhibitor, fluorescence | 1 µM | inhibition | 82.7%
CNc1ncc2c(/C=C/C(=O)N3CCC(OC)CC3)nn(Cc3cccc(C(F)(F)F)c3)c2n1 | Bone morphogenetic protein receptor type-1A (BMPR1A, Homo sapiens, UniProt P36894) | enzyme activity, inhibitor, radiometric | 1 µM | remaining activity | 93%
CCCCc1ccc(CNc2nc(N(C)C)nc(N(C)C)c2/N=N/c2ccc(Cl)cc2)cc1 | OfChi-h | enzyme activity, inhibitor, fluorescence | 1 µM | inhibition | 91.9%
COc1cc(-c2cncc3c2CN(C)Cc2cc(N4CCNCC4)ccc2-3)cc(OC)c1OC | G protein-coupled receptor kinase 6 (GRK6, Homo sapiens, UniProt P43250) | enzyme activity, inhibitor | 1 µM | remaining activity | 112%
C=CS(=O)(=O)c1ccc(Nc2nc(OCC3CCCCC3)c3nc[nH]c3n2)cc1 | Gasdermin-D (GSDMD, Homo sapiens, UniProt P57764) | binding, BLI | – | koff | 0.0439 s⁻¹
C[C@@H]1CN(c2ccc(-c3cc(C(=O)NCCOCCOCCOCCOCCOCCOCCNC(=O)/C=C/c4[nH]cc(C(=O)N[C@@H](CC(N)=O)c5ccc(F)c(Cl)c5)c4-c4ccc(Cl)cc4F)ccc3F)cc2NC(=O)c2ccc(F)cc2C(F)(F)F)C[C@H](C)N1C | WDR5 | thermal stability, DSF | 5.5 µM | ΔTm | 5.9 °C
CC(C)OC(=O)CNc1cccc(CN(Cc2ccc(-n3cccn3)cc2)S(=O)(=O)c2cccnc2)n1 | Beta-2 adrenergic receptor (ADRB2, Homo sapiens, UniProt P07550) | ligand displacement, radioligand | 10 µM | inhibition | 2%
